Counter-ions that a name gives are not always drawn. Active and inactive are the calls of the source. No cut-off for these calls is given here.
Key:
[1] = tested on: MDA-MB-231; experiment: Cytotoxicity against human MDA-MB-231 cells after 4 days by MTT assay; type: functional, cell-based; details: MDA-MB-231, 96 h
How it was run: (§1)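 Cells seeded at 2-4 × 10^4 per well and attached overnight in medium with 10% FBS, 5% CO₂, 37 °C. Medium replaced on day 1 with graded compound concentrations. On day 4, MTT added (0.5 mg/mL final) for 4 h, formazan dissolved in DMSO, absorbance read at 570 nm. IC50 from four-parameter logistic fit; mean ± SD of three experiments in triplicate.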

[2] = tested on: MCF7; experiment: Cytotoxicity against human MCF7 cells after 4 days by MTT assay; type: functional, cell-based; details: MCF7, 96 h; how it was run: as §1
[3] = tested on: HCT-116; experiment: Cytotoxicity against human HCT116 cells after 4 days by MTT assay; type: functional, cell-based; details: HCT-116, 96 h; how it was run: as §1
[4] = tested on: DU-145; experiment: Cytotoxicity against human DU145 cells after 4 days by MTT assay; type: functional, cell-based; details: DU-145, 96 h; how it was run: as §1
[5] = tested on: HeLa; experiment: Cytotoxicity against human HeLa cells after 4 days by MTT assay; type: functional, cell-based; details: 96 h; how it was run: as §1
[6] = tested on: MCF7; experiment: Ratio of compound IC50 to adriamycin IC50 for human MCF7 cells; type: functional
[7] = tested on: HCT-116; experiment: Ratio of compound IC50 to adriamycin IC50 for human HCT116 cells; type: functional
[8] = tested on: DU-145; experiment: Ratio of compound IC50 to adriamycin IC50 for human DU145 cells; type: functional
[9] = tested on: HeLa; experiment: Ratio of compound IC50 to adriamycin IC50 for human HeLa cells; type: functional
[10] = molecular target: DNA topoisomerase 2-alpha (Homo sapiens) (UniProt P11388); experiment: Inhibition of human topoisomerase 2alpha-mediated relaxation of supercoiled pBR322 DNA at 20 uM after 30 mins by agarose gel electrophoresis
Chain of DNA topoisomerase 2-alpha (Homo sapiens) (P11388 whole entry): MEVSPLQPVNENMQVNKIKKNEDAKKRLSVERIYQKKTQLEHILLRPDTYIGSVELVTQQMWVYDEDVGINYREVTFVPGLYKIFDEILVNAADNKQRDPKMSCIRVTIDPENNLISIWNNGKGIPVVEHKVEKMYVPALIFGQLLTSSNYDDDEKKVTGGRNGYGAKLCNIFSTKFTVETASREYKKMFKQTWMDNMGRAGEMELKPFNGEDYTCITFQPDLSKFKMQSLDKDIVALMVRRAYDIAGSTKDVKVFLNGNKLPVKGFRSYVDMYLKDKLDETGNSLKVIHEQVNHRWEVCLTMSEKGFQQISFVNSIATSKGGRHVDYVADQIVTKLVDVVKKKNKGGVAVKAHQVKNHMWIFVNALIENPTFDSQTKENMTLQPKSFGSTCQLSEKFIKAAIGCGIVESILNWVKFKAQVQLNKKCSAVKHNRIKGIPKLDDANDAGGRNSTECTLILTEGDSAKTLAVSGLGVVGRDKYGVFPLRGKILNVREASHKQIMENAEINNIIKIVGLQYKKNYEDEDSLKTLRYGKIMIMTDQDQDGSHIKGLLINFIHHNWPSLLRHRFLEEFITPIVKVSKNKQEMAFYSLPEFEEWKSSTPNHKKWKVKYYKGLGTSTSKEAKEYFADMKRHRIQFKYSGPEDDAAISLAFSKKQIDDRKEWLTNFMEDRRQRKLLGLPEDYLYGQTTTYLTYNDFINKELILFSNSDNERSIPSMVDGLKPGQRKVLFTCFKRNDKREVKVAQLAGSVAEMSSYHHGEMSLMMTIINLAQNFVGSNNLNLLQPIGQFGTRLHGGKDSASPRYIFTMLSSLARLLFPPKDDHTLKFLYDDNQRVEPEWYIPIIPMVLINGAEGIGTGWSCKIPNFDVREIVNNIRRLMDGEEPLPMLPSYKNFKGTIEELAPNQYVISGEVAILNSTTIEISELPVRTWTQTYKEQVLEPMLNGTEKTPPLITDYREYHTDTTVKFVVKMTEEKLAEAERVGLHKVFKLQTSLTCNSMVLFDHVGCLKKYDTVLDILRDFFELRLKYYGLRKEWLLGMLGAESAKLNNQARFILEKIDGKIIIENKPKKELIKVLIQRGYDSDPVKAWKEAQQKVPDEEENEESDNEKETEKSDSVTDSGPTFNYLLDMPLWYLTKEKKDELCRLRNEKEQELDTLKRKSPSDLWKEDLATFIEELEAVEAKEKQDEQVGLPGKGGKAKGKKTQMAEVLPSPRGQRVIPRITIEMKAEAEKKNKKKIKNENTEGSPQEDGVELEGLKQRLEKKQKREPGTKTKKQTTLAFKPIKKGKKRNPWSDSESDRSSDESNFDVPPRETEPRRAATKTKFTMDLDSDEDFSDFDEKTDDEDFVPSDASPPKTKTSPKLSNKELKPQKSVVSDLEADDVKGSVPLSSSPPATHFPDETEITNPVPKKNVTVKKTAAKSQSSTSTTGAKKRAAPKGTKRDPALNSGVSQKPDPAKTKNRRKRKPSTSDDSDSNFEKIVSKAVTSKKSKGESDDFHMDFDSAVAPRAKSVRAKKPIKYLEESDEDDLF

[11] = molecular target: DNA topoisomerase 2-alpha (Homo sapiens) (UniProt P11388); experiment: Inhibition of human topoisomerase 2alpha-mediated relaxation of supercoiled pBR322 DNA at 100 uM after 30 mins by agarose gel electrophoresis
[12] = tested on: Nucleic Acid; experiment: Binding affinity to Escherichia coli linearized pBR322 DNA at 100 uM after 2 hrs by agarose gel electrophoresis; type: nucleic-acid assay
How it was run: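 DNA cross-linking: 0.5 µg EcoRI-linearized, ethanol-precipitated pBR322 incubated with compound (100 μM) for 2 h at RT in 10 mM Tris-HCl, 1 mM EDTA, pH 8.0. Run on denaturing 1.2% alkaline agarose (50 mM NaOH, 1 mM EDTA running buffer), then neutralized 1 h in 100 mM Tris, 150 mM NaCl, pH 7.6.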

Q: For `COc1cccc2c(=O)c3c(OC)cc(OCC4CO4)cc3oc12` (centres undefined), which IC50 [1] is on record?
A: The IC50 was 3.8 µM.

Q: And the IC50 [2]?
A: The IC50 was 8 µM.

Q: What about the IC50 [3] of the same compound?
A: The IC50 was 1.5 µM.

Q: What about the IC50 [4] of the same compound?
A: The IC50 was 0.8 µM.

Q: What about the IC50 [5] of the same compound?
A: The IC50 was 6.2 µM.

Q: What about the “Ratio IC50” value [6] of the same compound?
A: Its value is 2.

Q: What about the “Ratio IC50” value [7] of the same compound?
A: The value was 2.

Q: What about the “Ratio IC50” value [8] of the same compound?
A: Its value is 2.

Q: What about the “Ratio IC50” value [9] of the same compound?
A: The value was 2.

Q: And the inhibition [10]?
A: The inhibition was 0%.

Q: And the inhibition [11]?
A: The inhibition was 4%.

Q: What does the source list for `CC[C@@]1(O)C(=O)OCc2c1cc1n(c2=O)Cc2cc3ccccc3nc2-1` [CAMPTOTHECIN]?
A: IC50 [2]: 14.2 µM; IC50 [3]: 2.3 µM; IC50 [5]: 1.1 µM

Q: For `COc1cccc2c1C(=O)c1c(O)c3c(c(O)c1C2=O)C[C@@](O)(C(=O)CO)C[C@@H]3O[C@H]1C[C@H](N)[C@H](O)[C@H](C)O1` [DOXORUBICIN HYDROCHLORIDE], which IC50 [1] is on record?
A: Its IC50 is 4.4 µM.

Q: And the IC50 [3]?
A: The IC50 was 4 µM.

Q: And the IC50 [4]?
A: Its IC50 is 1.4 µM.

Q: What does the source list for `COc1cccc2c(=O)c3c(O)cc(OCC(C)(O)CCl)cc3oc12` (centres undefined)?
A: IC50 [1]: 15.4 µM; IC50 [2]: 88.4 µM; IC50 [3]: 15.8 µM; IC50 [4]: 7.2 µM; IC50 [5]: 68.2 µM; inhibition [10]: 41%; inhibition [11]: 85%

Q: How did the IC50 [1] turn out when `COc1cccc2c(=O)c3c(OC)cc(OCC(O)CCl)cc3oc12` (centres undefined) was run?
A: Its IC50 is 56 µM.

Q: And the IC50 [2]?
A: Its IC50 is 51.7 µM.

Q: What about the IC50 [3] of the same compound?
A: Its IC50 is 16.4 µM.

Q: And the IC50 [4]?
A: Its IC50 is 15.3 µM.

Q: And the IC50 [5]?
A: The IC50 was 59.5 µM.

Q: What about the inhibition [10] of the same compound?
A: The inhibition was 2%.

Q: And the inhibition [11]?
A: Its inhibition is 83%.

Q: How did the IC50 [1] turn out when `COc1cccc2c(=O)c3c(O)cc(OCC4(C)CO4)cc3oc12` (centres undefined) was run?
A: The IC50 was greater than 100 µM.

Q: And the IC50 [2]?
A: Its IC50 is greater than 100 µM.

Q: And the IC50 [3]?
A: Its IC50 is 69.1 µM.

Q: And the IC50 [4]?
A: The IC50 was greater than 100 µM.

Q: What about the IC50 [5] of the same compound?
A: The IC50 was greater than 100 µM.

Q: What about the inhibition [10] of the same compound?
A: Its inhibition is 3%.

Q: And the inhibition [11]?
A: Its inhibition is 23%.

Q: `CC(O)(CCl)COc1cc(O)c2c(=O)c3ccccc3oc2c1` (centres undefined) was tested. Which IC50 [1] did it give?
A: The IC50 was greater than 100 µM.

Q: What about the IC50 [2] of the same compound?
A: Its IC50 is greater than 100 µM.

Q: And the IC50 [3]?
A: The IC50 was 47.1 µM.

Q: What about the IC50 [4] of the same compound?
A: The IC50 was greater than 100 µM.

Q: And the IC50 [5]?
A: Its IC50 is greater than 100 µM.

Q: What about the inhibition [10] of the same compound?
A: The inhibition was 20%.

Q: What about the inhibition [11] of the same compound?
A: The inhibition was 52%.

Q: For `COc1cc([C@@H]2c3cc4c(cc3[C@@H](O[C@@H]3O[C@@H]5CO[C@@H](C)O[C@H]5[C@H](O)[C@H]3O)[C@H]3COC(=O)[C@H]23)OCO4)cc(OC)c1O` [ETOPOSIDE], which IC50 [2] is on record?
A: The IC50 was 17.5 µM.

Q: What about the IC50 [3] of the same compound?
A: The IC50 was 11.9 µM.

Q: What about the IC50 [4] of the same compound?
A: Its IC50 is 13.8 µM.

Q: `CC1(COc2cc(OCC3(C)CO3)c3c(=O)c4ccccc4oc3c2)CO1` (centres undefined) was tested. Which IC50 [1] did it give?
A: The IC50 was 68.2 µM.

Q: What about the IC50 [2] of the same compound?
A: The IC50 was 15.2 µM.

Q: And the IC50 [3]?
A: The IC50 was 2.6 µM.

Q: What about the IC50 [4] of the same compound?
A: Its IC50 is 3.9 µM.

Q: What about the IC50 [5] of the same compound?
A: The IC50 was 15.8 µM.

Q: What about the inhibition [10] of the same compound?
A: The inhibition was 24%.

Q: And the inhibition [11]?
A: Its inhibition is 41%.

Q: And the Activity [12]?
A: The Activity was “Active”.

Q: Which IC50 [1] does the source give for `COc1cc(OCC2CO2)cc2oc3ccccc3c(=O)c12` (centres undefined) here?
A: Its IC50 is 10.9 µM.

Q: What about the IC50 [2] of the same compound?
A: The IC50 was 14 µM.

Q: And the IC50 [3]?
A: Its IC50 is 6.6 µM.

Q: And the IC50 [4]?
A: Its IC50 is 1.5 µM.

Q: And the IC50 [5]?
A: Its IC50 is 10.5 µM.

Q: What about the inhibition [10] of the same compound?
A: Its inhibition is 5%.

Q: And the inhibition [11]?
A: The inhibition was 51%.

Q: `CC1(COc2cc(O)c3c(=O)c4ccccc4oc3c2)CO1` (centres undefined) was tested. Which IC50 [1] did it give?
A: The IC50 was 41.7 µM.

Q: And the IC50 [2]?
A: The IC50 was 15 µM.

Q: What about the IC50 [3] of the same compound?
A: Its IC50 is 12.1 µM.

Q: And the IC50 [4]?
A: The IC50 was 18.9 µM.

Q: And the IC50 [5]?
A: The IC50 was 14.3 µM.

Q: What about the inhibition [10] of the same compound?
A: Its inhibition is 11%.

Q: What about the inhibition [11] of the same compound?
A: Its inhibition is 25%.

Q: `COc1cccc2c(=O)c3c(OCC(O)CCl)cc(OCC4CO4)cc3oc12` (centres undefined) was tested. Which IC50 [1] did it give?
A: Its IC50 is 18.9 µM.

Q: What about the IC50 [2] of the same compound?
A: Its IC50 is 69 µM.

Q: And the IC50 [3]?
A: Its IC50 is 9.9 µM.

Q: What about the IC50 [4] of the same compound?
A: Its IC50 is 3.9 µM.

Q: What about the IC50 [5] of the same compound?
A: Its IC50 is 41.7 µM.

Q: And the inhibition [10]?
A: The inhibition was 27%.

Q: And the inhibition [11]?
A: Its inhibition is 65%.

Q: `COc1cccc2c(=O)c3c(OCC4CO4)cc(OCC4CO4)cc3oc12` (centres undefined) was tested. Which IC50 [1] did it give?
A: The IC50 was 5.4 µM.

Q: And the IC50 [2]?
A: The IC50 was 9.9 µM.

Q: What about the IC50 [3] of the same compound?
A: Its IC50 is 2 µM.

Q: What about the IC50 [4] of the same compound?
A: Its IC50 is 2.4 µM.

Q: And the IC50 [5]?
A: Its IC50 is 4.7 µM.

Q: What about the inhibition [10] of the same compound?
A: The inhibition was 9%.

Q: And the inhibition [11]?
A: The inhibition was 71%.

Q: And the Activity [12]?
A: The Activity was “Active”.

Q: How did the IC50 [1] turn out when `COc1cc(OCC(O)CCl)cc2oc3ccccc3c(=O)c12` (centres undefined) was run?
A: The IC50 was greater than 100 µM.

Q: What about the IC50 [2] of the same compound?
A: Its IC50 is greater than 100 µM.

Q: What about the IC50 [3] of the same compound?
A: The IC50 was 21.6 µM.

Q: And the IC50 [4]?
A: Its IC50 is 40.1 µM.

Q: And the IC50 [5]?
A: The IC50 was greater than 100 µM.

Q: What about the inhibition [10] of the same compound?
A: The inhibition was 1%.

Q: What about the inhibition [11] of the same compound?
A: Its inhibition is 33%.

Q: How did the IC50 [1] turn out when `COc1cccc2c(=O)c3c(OCC4(C)CO4)cc(OCC4(C)CO4)cc3oc12` (centres undefined) was run?
A: The IC50 was 5.1 µM.

Q: What about the IC50 [2] of the same compound?
A: Its IC50 is 2.5 µM.

Q: And the IC50 [3]?
A: Its IC50 is 0.8 µM.

Q: And the IC50 [4]?
A: Its IC50 is 0.9 µM.

Q: And the IC50 [5]?
A: The IC50 was 1.5 µM.

Q: What about the “Ratio IC50” value [6] of the same compound?
A: Its value is 2.

Q: What about the “Ratio IC50” value [7] of the same compound?
A: The value was 2.

Q: And the “Ratio IC50” value [8]?
A: The value was 2.

Q: And the “Ratio IC50” value [9]?
A: Its value is 2.

Q: What about the inhibition [10] of the same compound?
A: The inhibition was 15%.

Q: And the inhibition [11]?
A: Its inhibition is 48%.

Q: What about the Activity [12] of the same compound?
A: Its Activity is “Active”.

From ChEMBL document CHEMBL1240462, “Synthesis and pharmacological evaluation of new methyloxiranylmethoxyxanthone analogues” (Eur J Med Chem, 2010)
